One assay concerns PANC-1. Briefly: Cytotoxicity against human PANC1 cells transfected with retroviral expression vector pMSCV-LucSh assessed as growth inhibition at 50 uM after 72 hrs by MTS assay. Format: functional, cell-based. The method in brief:
(§1)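 Cells seeded at 5000/well, attached overnight, then given 50 µM of each analog for 72 h at 37 °C. MTS reagent added for about 1 h, absorbance read at 570 nm. Viability normalized to DMSO/untreated controls. Three independent experiments, each with 3–5 replicate wells per concentration. Cells kept in DMEM with 10% FBS.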
Background: Tetrazolium dyes change colour on reduction, which living cells bring about.

The subject of another assay is C8161. Briefly: Cytotoxicity against human C8161 cells assessed as growth inhibition at 50 uM after 72 hrs by MTS assay. Format: functional, cell-based. The method in brief:
(§2)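 MTS assay. Cells kept in DMEM with 10% FBS, plated at 5000 cells/well and left to attach overnight, then exposed to compound (screening at 50 µM) for 72 h at 37 °C. MTS reagent added for about 1 h, then absorbance read at 570 nm. Viability normalized to DMSO/untreated controls. Three independent experiments, 3–5 replicate wells per concentration.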

The subject of the next assay is U-87MG ATCC. Briefly: Cytotoxicity against human U87 cells assessed as growth inhibition at 50 uM after 72 hrs by MTS assay. Format: functional, cell-based. The method in brief: as §2
A further assay relates to MDA-MB-231. In words: Cytotoxicity against human MDA-MB-231 cells assessed as growth inhibition at 50 uM after 72 hrs by MTS assay. Format: functional, cell-based. An outline of the steps:
as §2

In assay [1] the test system is MIA PaCa-2. Briefly: Cytotoxicity against human MIAPaCa2 cells transfected with retroviral expression vector pMSCV-LucSh assessed as growth inhibition at 50 uM after 72 hrs by MTS assay. Format: functional, cell-based. An outline of the steps: as §1
Another assay has as its system A-375. In words: Cytotoxicity against human A375 cells assessed as growth inhibition at 50 uM after 72 hrs by MTS assay. The format is functional, cell-based. The method in brief: as §2
Assay [2] deals with MIA PaCa-2. In words: Induction of apoptosis in human MIAPaCa2 cells transfected with retroviral expression vector pMSCV-LucSh at 70 uM after 24 hrs by CellEvent/TMRM dye-based microscopic analysis. Format: functional, cell-based. The method in brief: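 10,000 cells/well plated and adhered overnight, then drug added for 24 h. Stained with 5 µM CellEvent caspase-3/7 dye plus 2.5 µM TMRM in PBS, 30 min at 37 °C in the dark. Imaged by fluorescence microscopy, and bright-green apoptotic nuclei counted in 6–8 fields per condition. Percent apoptosis normalized to control, from three independent experiments, compared by Student t test.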

The target in assay [3] is Proto-oncogene tyrosine-protein kinase Src (Homo sapiens) (UniProt P12931). In words: Inhibition of SRC (unknown origin) at 1 uM by Z'-LYTE assay relative to control. An outline of the steps: (§3)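 Z'-LYTE SelectScreen single-point biochemical kinase assay, done by an outside service. Compound at 1 µM with 100 µM ATP in the reaction. Percent inhibition calculated per the Z'-LYTE analysis protocol, as the mean of two independent runs.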

Assay [4] has as its target T1, Focal adhesion kinase 1/vascular endothelial growth factor receptor 3 (Homo sapiens) (UniProt P35916+Q05397). In words: Inhibition of FAK/VEGFR-3 interaction in human MIAPaCa2 cells transfected with retroviral expression vector pMSCV-LucSh assessed as decrease in levels of VEGFR3 and phosphorylated tyrosine residues associated with FAK protein after 24 hrs by immunoprecipitation assay. Format: cell-based. The settings on record: MIA PaCa-2. The method in brief: (§4)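 Cells treated at increasing doses for 24 h, then lysed in NP40 buffer with inhibitors. 500 or 800 µg lysate precleared, then immunoprecipitated with FAK 4.47 or VEGFR3 9D9, with isotype IgG and no-antibody controls, overnight with Protein A/G beads at 4 °C. Immunoblotted for pan-phosphotyrosine (4G10), total FAK and total VEGFR3. Bands quantified by densitometry.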

Assay [5] has as its target RAC-alpha serine/threonine-protein kinase (Homo sapiens) (UniProt P31749). In words: Inhibition of AKT1 (unknown origin) at 1 uM by Z'-LYTE assay relative to control. The method in brief:
as §3

Assay [6] has as its target Vascular endothelial growth factor receptor 3 (Homo sapiens) (UniProt P35916). Briefly: Inhibition of FLT4 (unknown origin) at 1 uM by Z'-LYTE assay relative to control. An outline of the steps:
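Z'-LYTE SelectScreen single-point biochemical kinase assay, run as a contracted service. Compound at 1 µM and ATP at 100 µM in the reaction. Percent inhibition calculated per the Z'-LYTE analysis protocol, given as the mean of two independent runs.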

For assay [7], the target named is T2, Focal adhesion kinase 1 (Homo sapiens, UniProt Q05397). In words: Binding affinity to biotinylated human FAK FAT domain by biolayer interoferometry. The method in brief:
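Bio-layer interferometry on super streptavidin biosensor tips, pre-wetted in buffer for a baseline before FAT protein immobilization. Association and dissociation measured over 210 s at two small-molecule concentrations. Kon, Koff and Kd derived from the kinetic fits.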
Target sequence in this assay (Q05397 whole entry, the tested form may be a part): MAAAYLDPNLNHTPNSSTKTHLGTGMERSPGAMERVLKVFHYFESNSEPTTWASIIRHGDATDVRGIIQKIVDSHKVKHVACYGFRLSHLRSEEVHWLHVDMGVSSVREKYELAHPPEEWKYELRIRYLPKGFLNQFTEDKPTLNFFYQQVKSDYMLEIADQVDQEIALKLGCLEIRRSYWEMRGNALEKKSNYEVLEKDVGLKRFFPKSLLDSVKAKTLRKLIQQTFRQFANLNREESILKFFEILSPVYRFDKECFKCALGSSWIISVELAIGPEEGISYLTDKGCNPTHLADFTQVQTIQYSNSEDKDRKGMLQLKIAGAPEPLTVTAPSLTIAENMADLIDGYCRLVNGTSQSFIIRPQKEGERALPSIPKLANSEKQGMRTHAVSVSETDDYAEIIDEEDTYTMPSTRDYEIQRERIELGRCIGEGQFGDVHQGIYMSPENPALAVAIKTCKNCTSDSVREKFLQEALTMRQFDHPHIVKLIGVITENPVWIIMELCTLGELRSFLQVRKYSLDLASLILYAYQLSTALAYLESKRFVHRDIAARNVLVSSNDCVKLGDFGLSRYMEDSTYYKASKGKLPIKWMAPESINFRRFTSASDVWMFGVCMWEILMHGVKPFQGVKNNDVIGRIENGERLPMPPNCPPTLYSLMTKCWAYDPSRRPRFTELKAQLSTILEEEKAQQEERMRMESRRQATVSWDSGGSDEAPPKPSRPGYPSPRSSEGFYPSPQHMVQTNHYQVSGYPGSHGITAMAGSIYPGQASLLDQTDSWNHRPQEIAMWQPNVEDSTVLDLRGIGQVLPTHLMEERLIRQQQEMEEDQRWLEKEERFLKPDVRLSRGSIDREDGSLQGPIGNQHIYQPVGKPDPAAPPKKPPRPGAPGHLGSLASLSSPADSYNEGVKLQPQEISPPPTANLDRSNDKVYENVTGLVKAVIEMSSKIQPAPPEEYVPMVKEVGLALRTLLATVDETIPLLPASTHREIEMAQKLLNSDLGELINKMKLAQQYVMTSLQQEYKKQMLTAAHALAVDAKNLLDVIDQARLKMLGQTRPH

Assay [8] has as its system MCF7. In words: Induction of apoptosis in human MCF7 cells overexpressing VEGFR-3/FAK assessed as increase in PARP cleavage after 24 hrs. Format: functional, cell-based. An outline of the steps: (§5)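 MCF7-VEGFR3 cells grown to about 80% confluence, then given compound at the indicated concentrations for 24 h at 37 °C. Lysed in 1% NP40 buffer with phosphatase and protease inhibitors. 30 µg protein run by SDS-PAGE and immunoblotted with caspase-3 and PARP rabbit polyclonal antibodies, detected by ECL.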

Assay [9] addresses Vascular endothelial growth factor receptor 1 (Homo sapiens) (UniProt P17948). Briefly: Inhibition of FLT1 (unknown origin) at 1 uM by Z'-LYTE assay relative to control. The method in brief:
as §3

Assay [10] concerns the target Protein-tyrosine kinase 2-beta (Homo sapiens) (UniProt Q14289). Briefly: Inhibition of PTK2B (unknown origin) at 1 uM by Z'-LYTE assay relative to control. The method in brief: as §3
In assay [11] the target is Vascular endothelial growth factor receptor 2 (Homo sapiens) (UniProt P35968). Briefly: Inhibition of KDR (unknown origin) at 1 uM by Z'-LYTE assay relative to control. An outline of the steps: as §3
Assay [12] has as its target Insulin-like growth factor 1 receptor (Homo sapiens) (UniProt P08069). Briefly: Inhibition of IGF1R (unknown origin) at 1 uM by Z'-LYTE assay relative to control. The method in brief: as §3
Assay [13] has as its target T1, Focal adhesion kinase 1/vascular endothelial growth factor receptor 3 (Homo sapiens). Briefly: Inhibition of FAK/VEGFR-3 interaction in human MIAPaCa2 cells transfected with retroviral expression vector pMSCV-LucSh assessed as decrease in levels of VEGFR3 and phosphorylated tyrosine residues associated with FAK protein after 24 hrs by densitometric analysis. Format: cell-based. The settings on record: MIA PaCa-2. An outline of the steps: as §4

Assay [14] deals with Platelet-derived growth factor receptor alpha (Homo sapiens) (UniProt P16234). Briefly: Inhibition of PDGFRA (unknown origin) at 1 uM by Z'-LYTE assay relative to control. The method in brief:
as §3

Assay [15] addresses T2, Focal adhesion kinase 1. Briefly: Inhibition of PTK2 (unknown origin) at 1 uM by Z'-LYTE assay relative to control. An outline of the steps:
as §3

Assay [16] addresses T1, Focal adhesion kinase 1/vascular endothelial growth factor receptor 3 (Homo sapiens). In words: Inhibition of FAK/VEGFR-3 interaction in human MIAPaCa2 cells transfected with retroviral expression vector pMSCV-LucSh assessed as reduction in VEGFR3 pan-phosphorylated tyrosine level after 24 hrs by immunoprecipitation assay. The format is cell-based. The following applies: MIA PaCa-2. An outline of the steps:
as §4

Assay [17] relates to MIA PaCa-2. Briefly: Cytotoxicity against human MIAPaCa2 cells transfected with retroviral expression vector pMSCV-LucSh assessed as inhibition of colony formation at 10 uM after 14 days by 1,9-dimethyl-methylene blue staining-based assay. Format: functional, cell-based. An outline of the steps: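 700 cells/well seeded, and compound added at once at the specified concentrations. Incubated 10–14 days at 37 °C (figure legend gives 14 days). Colonies stained with 0.25% 1,9-dimethyl-methylene blue in 50% methanol for 1 h, washed, dried and scanned. Run in duplicate and repeated three times independently.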

For assay [18], the system named is MCF7. Briefly: Cytotoxicity against human MCF7 cells overexpressing VEGFR-3/FAK assessed as inhibition of colony formation at 10 uM after 14 days by 1,9-dimethyl-methylene blue staining-based assay. Format: functional, cell-based. An outline of the steps: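 Colony formation. 700 cells/well seeded with compound added immediately, then incubated at 37 °C for 10–14 days (legend: 14 days). Colonies stained for 1 h with 0.25% 1,9-dimethyl-methylene blue in 50% methanol, washed, dried and scanned. Duplicate wells, three independent experiments.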

The subject of assay [19] is MCF7. In words: Cytotoxicity against human MCF7 cells overexpressing VEGFR-3/FAK after 72 hrs by MTS assay. The format is functional, cell-based. An outline of the steps:
as §2

The target of assay [20] is T1, Focal adhesion kinase 1/vascular endothelial growth factor receptor 3 (Homo sapiens). Briefly: Inhibition of FAK/VEGFR-3 interaction in human MCF7 cells assessed as decrease in VEGFR3 protein level at 10 uM after 24 hrs by immunoprecipitation assay. Format: cell-based. An outline of the steps:
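MCF7-VEGFR3 cells treated with selected analogs for 24 h, then lysed in NP40 buffer. FAK immunoprecipitated with clone 4.47 after preclearing, 2 h antibody binding and overnight incubation with Protein A/G beads at 4 °C. Co-precipitated VEGFR3 and total FAK detected by immunoblot on 7.5% gel.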

The target is the same in assay [21]. In words: Inhibition of FAK/VEGFR-3 interaction in human MIAPaCa2 cells transfected with retroviral expression vector pMSCV-LucSh assessed as reduction in VEGFR3 pan-phosphorylated tyrosine level after 24 hrs by densitometric analysis. Format: cell-based. The following applies: MIA PaCa-2. An outline of the steps: as §4
Assay [22] deals with MCF7. Briefly: Induction of apoptosis in human MCF7 cells overexpressing VEGFR-3/FAK assessed as increase in caspase-3 cleavage after 24 hrs. The format is functional, cell-based. An outline of the steps: as §5
Assay [23] deals with MIA PaCa-2. Briefly: Induction of apoptosis in human MIAPaCa2 cells transfected with retroviral expression vector pMSCV-LucSh assessed as increase in caspase-3 cleavage after 24 hrs. Format: functional, cell-based. The method in brief:
(§6)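 Cells seeded to reach about 80% confluence at 24 h, then drug-treated at increasing doses for 24 h at 37 °C. Lysed in 1% NP40 buffer with protease and phosphatase inhibitors. 30 µg protein run on SDS gel and transferred to PVDF. Immunoblotted overnight at 4 °C with caspase-3 and PARP rabbit polyclonals for cleavage products. ECL detection.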

Assay [24] has as its target Epidermal growth factor receptor (Homo sapiens) (UniProt P00533). Briefly: Inhibition of EGFR (unknown origin) at 1 uM by Z'-LYTE assay relative to control. The method in brief:
as §3

In assay [25] the test system is MIA PaCa-2. In words: Induction of apoptosis in human MIAPaCa2 cells transfected with retroviral expression vector pMSCV-LucSh assessed as increase in PARP cleavage after 24 hrs. Format: functional, cell-based. The method in brief:
as §6

The source made the active and inactive calls. The calls are words filed in the database; no cut-off is given here.

T1 sequence (P35916 whole entry, looked up): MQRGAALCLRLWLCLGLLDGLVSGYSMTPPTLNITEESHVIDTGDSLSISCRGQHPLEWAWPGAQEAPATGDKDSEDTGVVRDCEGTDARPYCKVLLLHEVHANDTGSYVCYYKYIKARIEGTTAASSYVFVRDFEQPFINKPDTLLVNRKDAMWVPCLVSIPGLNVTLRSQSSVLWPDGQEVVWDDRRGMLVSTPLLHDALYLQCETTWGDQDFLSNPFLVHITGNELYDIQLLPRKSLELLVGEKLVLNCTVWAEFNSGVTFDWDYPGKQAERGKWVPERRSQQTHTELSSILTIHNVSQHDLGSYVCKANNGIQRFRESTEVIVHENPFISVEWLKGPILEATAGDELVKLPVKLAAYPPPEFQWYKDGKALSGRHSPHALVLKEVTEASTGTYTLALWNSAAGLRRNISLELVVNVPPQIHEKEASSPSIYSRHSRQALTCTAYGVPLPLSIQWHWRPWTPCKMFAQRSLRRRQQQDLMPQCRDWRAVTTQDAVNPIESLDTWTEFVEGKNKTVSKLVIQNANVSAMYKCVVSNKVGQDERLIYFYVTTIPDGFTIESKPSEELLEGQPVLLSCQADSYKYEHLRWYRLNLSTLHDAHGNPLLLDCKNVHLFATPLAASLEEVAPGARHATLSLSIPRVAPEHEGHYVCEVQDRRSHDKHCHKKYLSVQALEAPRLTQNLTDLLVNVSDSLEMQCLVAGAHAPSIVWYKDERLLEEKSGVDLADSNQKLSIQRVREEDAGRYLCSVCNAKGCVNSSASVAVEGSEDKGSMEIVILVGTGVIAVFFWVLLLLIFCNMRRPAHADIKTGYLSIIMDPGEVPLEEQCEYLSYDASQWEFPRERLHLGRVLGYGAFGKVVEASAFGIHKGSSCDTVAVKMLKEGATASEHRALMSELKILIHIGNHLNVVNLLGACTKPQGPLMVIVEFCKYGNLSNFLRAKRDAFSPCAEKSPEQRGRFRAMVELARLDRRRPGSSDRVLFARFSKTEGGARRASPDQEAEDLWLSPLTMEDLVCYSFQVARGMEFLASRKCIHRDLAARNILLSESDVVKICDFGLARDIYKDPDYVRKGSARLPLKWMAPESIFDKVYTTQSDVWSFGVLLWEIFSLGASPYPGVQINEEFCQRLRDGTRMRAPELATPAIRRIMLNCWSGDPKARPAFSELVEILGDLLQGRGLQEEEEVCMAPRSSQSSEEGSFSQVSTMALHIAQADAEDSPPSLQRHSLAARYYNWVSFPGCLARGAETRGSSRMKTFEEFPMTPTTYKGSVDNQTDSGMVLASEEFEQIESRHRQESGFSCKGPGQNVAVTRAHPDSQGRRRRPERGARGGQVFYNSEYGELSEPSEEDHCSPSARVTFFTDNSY
T1 sequence (Q05397 whole entry, looked up): as the sequence (Q05397 whole entry, the tested form may be a part) above
Chain of Insulin-like growth factor 1 receptor (Homo sapiens) (P08069 31-736 limits assumed): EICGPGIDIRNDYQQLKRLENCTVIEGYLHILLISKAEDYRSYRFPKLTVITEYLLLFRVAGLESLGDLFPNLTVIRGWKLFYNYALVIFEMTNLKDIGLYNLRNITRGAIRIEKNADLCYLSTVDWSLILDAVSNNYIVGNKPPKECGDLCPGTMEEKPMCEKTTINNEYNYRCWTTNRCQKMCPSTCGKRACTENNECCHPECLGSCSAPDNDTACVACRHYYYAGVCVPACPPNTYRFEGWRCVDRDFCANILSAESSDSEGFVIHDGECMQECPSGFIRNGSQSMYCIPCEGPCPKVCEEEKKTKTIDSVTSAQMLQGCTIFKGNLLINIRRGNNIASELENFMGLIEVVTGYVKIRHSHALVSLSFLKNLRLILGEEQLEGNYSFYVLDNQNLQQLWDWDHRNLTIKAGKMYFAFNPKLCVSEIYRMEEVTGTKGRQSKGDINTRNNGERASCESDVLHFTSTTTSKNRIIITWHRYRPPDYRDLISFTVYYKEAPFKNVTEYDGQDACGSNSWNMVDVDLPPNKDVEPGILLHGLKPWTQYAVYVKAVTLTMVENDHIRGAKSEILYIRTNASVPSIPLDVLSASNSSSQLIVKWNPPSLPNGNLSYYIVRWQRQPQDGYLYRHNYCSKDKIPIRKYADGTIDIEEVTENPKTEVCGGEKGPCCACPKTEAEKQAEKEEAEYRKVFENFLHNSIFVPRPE
Chain of Insulin-like growth factor 1 receptor (Homo sapiens) (P08069 741-1367 limits assumed): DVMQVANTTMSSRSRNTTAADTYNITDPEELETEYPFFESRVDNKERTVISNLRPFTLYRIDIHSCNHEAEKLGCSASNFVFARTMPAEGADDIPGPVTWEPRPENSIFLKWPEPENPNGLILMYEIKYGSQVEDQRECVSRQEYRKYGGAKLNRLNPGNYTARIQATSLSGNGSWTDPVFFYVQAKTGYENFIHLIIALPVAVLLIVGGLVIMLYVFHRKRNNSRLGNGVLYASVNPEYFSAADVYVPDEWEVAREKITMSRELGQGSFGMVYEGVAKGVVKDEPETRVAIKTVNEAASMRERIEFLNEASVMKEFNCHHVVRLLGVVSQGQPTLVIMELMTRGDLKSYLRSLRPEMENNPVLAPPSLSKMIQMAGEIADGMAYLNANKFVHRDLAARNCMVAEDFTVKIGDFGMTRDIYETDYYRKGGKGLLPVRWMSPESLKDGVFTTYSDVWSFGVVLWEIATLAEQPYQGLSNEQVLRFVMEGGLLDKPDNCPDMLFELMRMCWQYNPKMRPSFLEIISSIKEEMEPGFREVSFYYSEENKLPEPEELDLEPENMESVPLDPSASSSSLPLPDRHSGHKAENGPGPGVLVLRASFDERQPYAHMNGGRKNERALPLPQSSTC
Chain of Vascular endothelial growth factor receptor 3 (Homo sapiens) (P35916 whole entry): as the sequence (P35916 whole entry, looked up) above
Chain of Platelet-derived growth factor receptor alpha (Homo sapiens) (P16234 whole entry): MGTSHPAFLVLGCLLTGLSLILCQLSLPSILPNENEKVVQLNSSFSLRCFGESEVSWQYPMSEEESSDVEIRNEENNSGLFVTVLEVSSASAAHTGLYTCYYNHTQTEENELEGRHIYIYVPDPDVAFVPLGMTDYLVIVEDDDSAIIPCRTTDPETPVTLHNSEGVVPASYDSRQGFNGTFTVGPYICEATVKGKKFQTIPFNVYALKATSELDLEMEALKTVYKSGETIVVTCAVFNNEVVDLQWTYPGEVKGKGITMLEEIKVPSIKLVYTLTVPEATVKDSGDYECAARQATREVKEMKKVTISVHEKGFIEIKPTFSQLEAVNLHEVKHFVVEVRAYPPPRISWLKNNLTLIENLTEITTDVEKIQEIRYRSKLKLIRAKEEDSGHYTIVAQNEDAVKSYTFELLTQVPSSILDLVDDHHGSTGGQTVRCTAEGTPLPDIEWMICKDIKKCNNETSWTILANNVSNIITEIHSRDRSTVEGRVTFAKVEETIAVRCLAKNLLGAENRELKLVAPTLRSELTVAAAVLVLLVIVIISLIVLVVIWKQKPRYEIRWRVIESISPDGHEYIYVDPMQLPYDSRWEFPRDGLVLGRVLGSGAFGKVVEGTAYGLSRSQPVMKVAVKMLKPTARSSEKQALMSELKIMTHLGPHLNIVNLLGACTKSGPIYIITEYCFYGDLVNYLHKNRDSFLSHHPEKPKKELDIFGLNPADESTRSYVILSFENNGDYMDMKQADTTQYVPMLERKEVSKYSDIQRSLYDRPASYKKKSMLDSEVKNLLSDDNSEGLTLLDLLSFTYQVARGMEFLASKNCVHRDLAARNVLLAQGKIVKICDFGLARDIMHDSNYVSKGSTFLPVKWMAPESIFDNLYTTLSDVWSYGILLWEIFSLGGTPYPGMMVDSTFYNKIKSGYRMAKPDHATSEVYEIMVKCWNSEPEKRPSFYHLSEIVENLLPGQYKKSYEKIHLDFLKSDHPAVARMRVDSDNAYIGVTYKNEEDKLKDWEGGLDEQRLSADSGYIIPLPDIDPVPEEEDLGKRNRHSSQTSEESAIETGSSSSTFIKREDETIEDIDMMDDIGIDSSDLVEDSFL

In the case of `CCCN(CCN(C)C)c1ccccn1`, the “growth inhibition (GI)” value in the assay on PANC-1, in the assay with C8161, in the assay on U-87MG ATCC, with MDA-MB-231, with MIA PaCa-2 [1] and with A-375 was “inactive” in each case.
Usually inhibition stands for the change of the read-out against control, counted positive when it falls. What is called Kd is a measure of binding affinity in units of concentration. Read a high Kd as weaker binding. Turning to `CN(C)CCN(Cc1ccc(Cl)cc1)c1ccc2ccccc2n1`, the outcome with MIA PaCa-2 [2] and in the assay with MCF7 [19] was Active. Further, the inhibition in assay [3] was 3%; in [4], “Dose-dependent effect”; in [5], 7%; in [6], 4%; in [9] it was 1%; in [10], 0%. The inhibition in assay [11] was 14%; in [12] it was 11%; in assay [13], “Dose-dependent effect”; in [14] it was 8%; against Focal adhesion kinase 1 [15] it was 13%; in assay [16], “Dose-dependent effect”. The values for the inhibition result in [21] and in assay [24] were “Dose-dependent effect” and 4%, respectively. In addition, the “growth inhibition (GI)” value in the assay on PANC-1 and in the assay with MIA PaCa-2 [1] was “Active” each time. The Kd at Focal adhesion kinase 1 [7] came to 18 nM. Also, the Activity result in the assay with MCF7 [8], with MCF7 [22], with MIA PaCa-2 [23] and in the assay on MIA PaCa-2 [25] was “Dose-dependent effect” throughout. Besides, the inhibition entry (with MIA PaCa-2 [17]; with MCF7 [18]; in assay [20]) was “Active” in each case.
As to `CCCCCCCCCCN(CCN(C)C)c1ccccn1`, the “growth inhibition (GI)” value in the assay on PANC-1, in the assay with C8161, in the assay on U-87MG ATCC, with MDA-MB-231, in the assay on MIA PaCa-2 [1] and in the assay with A-375 was “Active” each time.
On to `CCCCCCCCN(CCN(C)C)c1ccccn1`, for which the “growth inhibition (GI)” value with PANC-1, with C8161, in the assay on U-87MG ATCC, with MDA-MB-231, with MIA PaCa-2 [1] and in the assay on A-375 was “Active” throughout.

The record behind these values is ChEMBL document CHEMBL3259731, “Design, synthesis, and biological evaluation of novel FAK scaffold inhibitors targeting the FAK-VEGFR3 protein-protein interaction” (Eur J Med Chem, 2014).
